The text below walks through data of ChEMBL document CHEMBL1155413, “Synthesis and evaluation of a library of 2,5-bisdiamino-benzoquinone derivatives as probes to modulate protein-protein interactions in prions” (Bioorg Med Chem Lett, 2010).

What all share (type): cell-based
The nature of series [1]: Cytotoxicity against mouse ScGT1 cells at 1 uM after 5 days by calcein-AM staining. Particulars: scgt1, 120 h. The method in brief:
(§1)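 ScGT1 cells in DMEM + 10% FBS, plated at 25000 cells per well. Compounds dissolved in 100% DMSO and diluted in PBS, then added at 1 nM–10 μM for 5 days at 37 °C, 5% CO₂. Viability read by Calcein-AM fluorescence on a plate reader as percent viable cells vs untreated control; LC₅₀ taken as the 50% lethal concentration.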

A further series concerns ScGT1. The experiment in a line: Antiprion activity against scrapie prion protein replication in mouse ScGT1 cells assessed as inhibition of formation of PrPSc from PrPc after 5 days by western-blot analysis. Set-up: concentration or dose not given beside the values. The conditions noted are these: dose or concentration not given here. The method in brief:
(§2)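 ScGT1 cells in DMEM + 10% FBS, split 1:10 into Petri dishes and grown 2 days at 37 °C, 5% CO₂. Compounds added at non-toxic concentrations from 0.1 nM upward and left 5 days. Proteins then extracted, quantified, digested with proteinase K and Western-blotted. Densitometry of PK-resistant PrP gives percent remaining vs untreated cells; EC₅₀ taken as the concentration for half-maximal inhibition.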

The nature of series [2]: Antiprion activity against scrapie prion protein replication in mouse ScGT1 cells assessed as inhibition of formation of PrPSc from PrPc […] after 5 days by western-blot analysis. Particulars: ScGT1, 120 h. The method in brief: as §2
Series [3] can be described thus: Cytotoxicity against mouse ScGT1 cells at after 5 days by calcein-AM staining. The conditions noted are these: read-out: LC50. The method in brief: as §1

For the compound `COC(=O)[C@H](C)NC1=C(Br)C(=O)C(N[C@@H](CCCCNC(=O)OC(C)(C)C)C(=O)OC)=C(Br)C1=O`, the Activity in series [1] is recorded as 52.3%.

With `COC(=O)[C@H](C)NC1=C(Br)C(=O)C(N[C@@H](C)C(=O)OC)=C(Br)C1=O`, in series [1], the Activity was 91.2%. Also, the inhibition with ScGT1 stood at 0.29%.

Turning to `CC[C@H](C)[C@@H](NC1=C(Br)C(=O)C(N[C@@H](C)C(=O)OC)=C(Br)C1=O)C(=O)OC`, in series [1], the Activity was 91.3%. In addition, the inhibition with ScGT1 was found to be 28.1%.

On to `COC(=O)[C@H](C)NC1=C(Br)C(=O)C(N[C@@H](CCSC)C(=O)OC)=C(Br)C1=O`, for which the Activity in series [1] is listed as 96.1%. Besides, the inhibition in the series on ScGT1 came to 11.4%.

Take `COC(=O)[C@H](C)NC1=C(Br)C(=O)C(N[C@@H](Cc2c[nH]c3ccccc23)C(=O)OC)=C(Br)C1=O`: in series [1], the Activity is 65.9%. Also, the inhibition in the series with ScGT1 was found to be 0.43%.

In the case of `COC(=O)[C@H](C)NC1=C(Cl)C(=O)C(N[C@@H](CCSC)C(=O)OC)=C(Cl)C1=O`, the Activity in series [1] was 95.5%. Also, the inhibition in the series with ScGT1 amounted to 4.8%.

In the case of `COC(=O)[C@H](C)NC1=C(Br)C(=O)C(N[C@@H](CCCNC(=N)N[N+](=O)[O-])C(=O)OC)=C(Br)C1=O`, the Activity in series [1] is listed as 74.1%. In the series with ScGT1, the inhibition is 0.31%.

As for `COC(=O)[C@H](C)NC1=C(Cl)C(=O)C(N[C@@H](CCCNC(=N)N[N+](=O)[O-])C(=O)OC)=C(Cl)C1=O`, the Activity in series [1] is 81.4%. In addition, the inhibition in the series with ScGT1 amounted to 0.23%.

As to `COC(=O)[C@H](C)NC1=C(Cl)C(=O)C(N[C@@H](Cc2ccccc2)C(=O)OC)=C(Cl)C1=O`, the Activity in series [1] is recorded as 68.4%. Further, the inhibition in the series on ScGT1 came to 73.2%. Besides, the EC50 in series [2] worked out at 870 nM. Moreover, the CC50 at 120 h in series [3] is 2400 nM.

Take `COC(=O)[C@H](C)NC1=C(Cl)C(=O)C(N[C@@H](Cc2c[nH]c3ccccc23)C(=O)OC)=C(Cl)C1=O`: in series [1], the Activity was 96%. In the series on ScGT1, the inhibition is 0.25%. Also, in series [2], the 50% effective concentration (EC50) is 7700 nM.

`COC(=O)[C@H](C)NC1=C(Br)C(=O)C(N[C@@H](Cc2ccccc2)C(=O)OC)=C(Br)C1=O`: the Activity in series [1] is 80.2%. Also, the inhibition in the series with ScGT1 came to 18.1%. Also, in series [2], the EC50 was 3600 nM.

In the case of `COC(=O)[C@H](C)NC1=C(Cl)C(=O)C(N[C@@H](C)C(=O)OC)=C(Cl)C1=O`, in series [1], the Activity is reported as 71.6%. For the same compound, the inhibition in the series with ScGT1 was 0.36%.

Take `COC(=O)[C@H](C)NC1=C(Cl)C(=O)C(N[C@@H](CCCCNC(=O)OC(C)(C)C)C(=O)OC)=C(Cl)C1=O`: the Activity in series [1] is reported as 40.7%.

As to `CC[C@H](C)[C@@H](NC1=C(Cl)C(=O)C(N[C@@H](C)C(=O)OC)=C(Cl)C1=O)C(=O)OC`, the Activity in series [1] is listed as 88.2%. Moreover, the inhibition in the series on ScGT1 turned out to be 6.6%.

Usually inhibition stands for the relative decrease from the control value, in per cent. A word on the EC50: it is the concentration needed to bring the measured effect to its halfway point.
